Results as given in PMC8988011 (The Journal of Biological Chemistry, 2022).
Each block holds one compound with its values, some of them ahead of it.

Assays:
LATS2 = molecular target: T1, LATS2 (Homo sapiens, UniProt Q9NRM7); test: Kinase assay; format: biochemical
T1 sequence (Q9NRM7 553-1088 limits assumed): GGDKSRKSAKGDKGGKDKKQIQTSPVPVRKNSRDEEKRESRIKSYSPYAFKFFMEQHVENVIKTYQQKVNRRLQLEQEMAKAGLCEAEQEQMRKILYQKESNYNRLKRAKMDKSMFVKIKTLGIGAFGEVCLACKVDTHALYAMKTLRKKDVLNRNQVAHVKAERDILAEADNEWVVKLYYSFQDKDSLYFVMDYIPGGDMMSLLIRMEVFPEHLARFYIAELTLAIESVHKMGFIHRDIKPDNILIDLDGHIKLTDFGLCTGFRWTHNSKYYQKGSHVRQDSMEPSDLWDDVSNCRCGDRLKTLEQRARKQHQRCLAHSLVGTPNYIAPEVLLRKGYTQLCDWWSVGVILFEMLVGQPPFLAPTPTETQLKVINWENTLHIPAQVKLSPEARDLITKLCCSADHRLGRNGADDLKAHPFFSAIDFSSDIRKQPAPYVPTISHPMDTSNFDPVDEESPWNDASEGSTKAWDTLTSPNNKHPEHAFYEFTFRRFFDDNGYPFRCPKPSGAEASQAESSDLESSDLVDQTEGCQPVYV
In short: (§1)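 LATS1 and LATS2 activity was measured with a fluorescence kinase/ADP kit following the maker's protocol in 384-well format. IC50 came from dose-response inhibition curves at 400 μM ATP. Mode of inhibition was assessed from Lineweaver-Burk plots of reaction velocity at ATP 100 to 400 μM. Three independent experiments, means ± SD.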

LATS1 = molecular target: T2, LATS1 (Homo sapiens, UniProt O95835); test: Kinase assay; format: biochemical
T2 sequence (O95835 589-1130 limits assumed): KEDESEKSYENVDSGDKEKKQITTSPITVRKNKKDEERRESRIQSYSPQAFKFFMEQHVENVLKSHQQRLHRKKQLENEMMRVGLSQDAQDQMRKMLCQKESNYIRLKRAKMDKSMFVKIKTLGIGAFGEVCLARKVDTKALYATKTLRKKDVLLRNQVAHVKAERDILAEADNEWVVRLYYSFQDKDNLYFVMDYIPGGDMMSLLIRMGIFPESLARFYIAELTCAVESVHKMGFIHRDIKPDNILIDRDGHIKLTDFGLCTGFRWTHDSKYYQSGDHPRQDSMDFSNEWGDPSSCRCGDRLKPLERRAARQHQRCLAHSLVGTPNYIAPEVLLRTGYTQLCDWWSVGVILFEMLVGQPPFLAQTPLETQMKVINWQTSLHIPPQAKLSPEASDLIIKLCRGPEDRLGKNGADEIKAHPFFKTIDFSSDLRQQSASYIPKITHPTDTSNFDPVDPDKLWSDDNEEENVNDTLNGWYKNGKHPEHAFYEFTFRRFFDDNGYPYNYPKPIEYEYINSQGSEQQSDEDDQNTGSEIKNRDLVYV
In short: as §1

[1] = tested on: mouse intestinal organoids; test: Organoid culture in Matrigel; format: cell-based; settings: 10 μM, up to 9 days, vs vehicle
SKOV3 cells [2] = test: Growth in 2D monolayer culture, ATP assay; format: cell-based, Human; settings: 10 μM; Fig. 1D
In short: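 SKOV3 monolayers were grown in medium without gellan gum on cell-attachable 96-well flat-bottom plates at 700 cells/well, 37 °C, 5% CO2, humidified. Cultures received 10 μM test compound or DMSO vehicle. Cell number was followed over time by ATP assay, and each day's value was normalized to day 0.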

MSK1 = MSK1 (Homo sapiens, UniProt O75582); test: Kinase panel assay; format: biochemical
Chain of MSK1 (O75582 whole entry): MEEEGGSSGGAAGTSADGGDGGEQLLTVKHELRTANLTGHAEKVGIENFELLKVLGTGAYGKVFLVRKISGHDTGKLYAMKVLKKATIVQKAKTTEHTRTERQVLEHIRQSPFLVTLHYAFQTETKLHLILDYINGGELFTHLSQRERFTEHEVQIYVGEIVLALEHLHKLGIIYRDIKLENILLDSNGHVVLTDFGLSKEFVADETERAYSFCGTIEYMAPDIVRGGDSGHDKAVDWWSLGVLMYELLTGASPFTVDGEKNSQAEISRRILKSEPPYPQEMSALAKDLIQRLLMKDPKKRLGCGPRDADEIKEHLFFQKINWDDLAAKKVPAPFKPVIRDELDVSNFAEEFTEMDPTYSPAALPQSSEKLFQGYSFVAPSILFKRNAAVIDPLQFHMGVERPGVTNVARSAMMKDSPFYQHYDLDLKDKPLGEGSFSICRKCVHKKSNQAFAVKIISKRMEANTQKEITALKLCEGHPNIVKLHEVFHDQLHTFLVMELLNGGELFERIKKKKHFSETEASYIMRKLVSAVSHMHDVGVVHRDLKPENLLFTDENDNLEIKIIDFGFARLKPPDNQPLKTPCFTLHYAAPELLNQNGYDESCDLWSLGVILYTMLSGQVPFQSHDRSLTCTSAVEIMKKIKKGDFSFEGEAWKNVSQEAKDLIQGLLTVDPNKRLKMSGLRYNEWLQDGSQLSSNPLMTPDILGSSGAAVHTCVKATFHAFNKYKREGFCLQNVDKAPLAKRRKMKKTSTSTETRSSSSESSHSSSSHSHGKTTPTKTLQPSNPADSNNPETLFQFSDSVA

A431 cells = test: Hanging drop cell culture, ATP assay; format: cell-based, Human; settings: 10 μM, 2 days
In short: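 A431 cells at 50,000 cells/ml received 10 μM test compound or DMSO. They were then hung as 10 μl drops (15 per lid) over a PBS-filled dish and cultured 2 days at 37 °C. Pooled drops were assayed for cell number by ATP assay, as % of DMSO control. 11 independent experiments, means ± SD, Student's t test.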

SGK3 = molecular target: T3, SGK3 (Homo sapiens, UniProt Q96BR1); test: Kinase panel assay; format: biochemical
T3 sequence (Q96BR1 1-496): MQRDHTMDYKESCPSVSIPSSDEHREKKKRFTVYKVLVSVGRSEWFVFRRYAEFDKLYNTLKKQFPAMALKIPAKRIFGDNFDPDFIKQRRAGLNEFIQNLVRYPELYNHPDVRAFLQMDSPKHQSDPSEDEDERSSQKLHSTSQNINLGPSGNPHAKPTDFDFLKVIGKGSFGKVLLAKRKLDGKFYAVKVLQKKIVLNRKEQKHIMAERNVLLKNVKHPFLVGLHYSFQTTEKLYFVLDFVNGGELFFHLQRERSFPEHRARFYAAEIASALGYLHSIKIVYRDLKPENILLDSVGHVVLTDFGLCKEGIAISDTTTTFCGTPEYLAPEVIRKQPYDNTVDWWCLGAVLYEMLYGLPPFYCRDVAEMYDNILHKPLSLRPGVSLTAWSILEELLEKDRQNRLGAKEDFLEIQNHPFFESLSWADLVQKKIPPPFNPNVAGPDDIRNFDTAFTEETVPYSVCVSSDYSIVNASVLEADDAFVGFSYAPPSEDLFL

MDCK cells = test: Cyst culture in Matrigel; format: cell-based, canine; settings: 10 μM, 6 days
In short: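 MDCK cells at 1.1 × 10^4 cells/ml in medium with 0.2% Matrigel GFR were plated onto a pre-set Matrigel GFR layer (15 min, 37 °C). Medium holding 10-fold concentrated test compound or DMSO was added, and plates were incubated for 6 days at 37 °C. Cysts (>30 μm diameter) were counted and sized by automated imaging. Three independent experiments, means ± SD, Student's t test.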

p70S6K = p70S6K (Homo sapiens, UniProt P23443); test: Kinase panel assay; format: biochemical
Chain of p70S6K (P23443 whole entry): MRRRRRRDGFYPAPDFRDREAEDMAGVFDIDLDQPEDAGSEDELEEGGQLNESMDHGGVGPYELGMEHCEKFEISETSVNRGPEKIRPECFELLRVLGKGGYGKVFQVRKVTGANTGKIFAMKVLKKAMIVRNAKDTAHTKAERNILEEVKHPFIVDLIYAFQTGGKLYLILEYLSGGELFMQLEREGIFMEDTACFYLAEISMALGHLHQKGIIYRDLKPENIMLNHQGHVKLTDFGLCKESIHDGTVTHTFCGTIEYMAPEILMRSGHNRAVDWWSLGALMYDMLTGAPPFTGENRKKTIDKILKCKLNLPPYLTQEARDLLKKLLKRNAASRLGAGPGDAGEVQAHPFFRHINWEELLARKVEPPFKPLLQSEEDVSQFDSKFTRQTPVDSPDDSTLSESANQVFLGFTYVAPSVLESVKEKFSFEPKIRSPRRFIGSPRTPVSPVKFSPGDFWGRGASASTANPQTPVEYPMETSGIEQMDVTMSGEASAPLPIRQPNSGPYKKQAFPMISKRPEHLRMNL

SGK2 = molecular target: T4, SGK2 (Homo sapiens, UniProt Q9HBY8); test: Kinase panel assay; format: biochemical
T4 sequence (Q9HBY8 1-367): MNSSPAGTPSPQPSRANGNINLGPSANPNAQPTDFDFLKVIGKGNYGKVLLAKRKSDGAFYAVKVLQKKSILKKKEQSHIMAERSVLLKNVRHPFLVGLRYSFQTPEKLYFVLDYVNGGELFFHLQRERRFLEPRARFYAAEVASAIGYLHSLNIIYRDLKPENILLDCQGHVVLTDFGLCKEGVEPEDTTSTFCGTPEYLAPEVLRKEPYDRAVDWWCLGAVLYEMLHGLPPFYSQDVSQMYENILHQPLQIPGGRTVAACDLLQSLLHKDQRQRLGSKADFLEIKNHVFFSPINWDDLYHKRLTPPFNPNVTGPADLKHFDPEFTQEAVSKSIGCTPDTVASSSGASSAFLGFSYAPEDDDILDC

PKACα = PKACα (Homo sapiens, UniProt P17612); test: Kinase panel assay; format: biochemical
SKOV3 cells [3] = test: Growth in gellan gum–containing medium; format: cell-based, Human; settings: 10 μM, maximally effective concentration
In short: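 SKOV3 cells were suspended in medium with 0.015% (w/v) gellan gum and seeded at 2000 cells/well in 96-well flat-bottom low-attachment plates, 37 °C, 5% CO2. A test compound concentration series or DMSO vehicle was applied for 4 days. Cell number was read by ATP assay and expressed as % of DMSO control.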

PKACβ = PKACβ (Homo sapiens, UniProt P22694); test: Kinase panel assay; format: biochemical
[4] = tested on: LATS1-deleted or LATS2-deleted SKOV3 cells; test: Growth of LATS knockout cells in U-bottom low-attachment plates, ATP assay; format: cell-based, Human; settings: 10 μM, 4 days
SKOV3 cells [5] = test: Growth in U-bottom low-attachment plates; format: cell-based, Human; settings: with GA-017, 4 days, Fig. 3J

inhibition of LATS2 (LATS2; compared with GA-017, Fig. S7): comparable inhibition
inhibition of LATS1 (LATS1; compared with GA-017, Fig. S7): comparable inhibition
Compound: CC/C(=N\NC(=O)C(C)Nc1ccccc1)c1ccc(O)c(C)c1O (stereo not shown) [GA-002, (E)-N'-(1-(2,4-dihydroxy-3-methylphenyl)propylidene)-2-(phenylamino)propanehydrazide]

IC50 (MSK1): < 40 nM
IC50 (SGK3): < 40 nM
IC50 (p70S6K): < 40 nM
IC50 (LATS2): 3.92 ± 0.42 nM
Ki (LATS2): 0.25 ± 0.03 nM
IC50 (SGK2): < 40 nM
IC50 (PKACα): < 40 nM
IC50 (LATS1): 4.1 ± 0.79 nM
Ki (LATS1): 0.58 ± 0.11 nM
IC50 (PKACβ): < 40 nM
Compound: CC/C(=N\NC(=O)NCc1cccc(O)c1)c1ccc(O)c(C)c1O [GA-017, (E)-2-(1-(2,4-dihydroxy-3-methylphenyl)propylidene)-N-(3-hydroxybenzyl)hydrazine-1-carboxamide]
ex vivo formation of intestinal organoids [1]: significantly enhanced the ex vivo formation of intestinal organoids
cell growth under 2D conditions (SKOV3 cells [2]): did not affect cell growth
growth of spheroids formed in hanging drops (A431 cells): promoted the growth of spheroids
number of cysts versus vehicle control (DMSO) (MDCK cells): 1.5 fold
increase in the number of SKOV3 cells (SKOV3 cells [3]): over 2 fold
growth-promoting effect on LATS1- or LATS2-deleted cells [4]: did not exhibit a growth-promoting effect

Compound: Verteporfin
effect on the growth-promoting effect of GA-017 (SKOV3 cells [5]): abolished the growth-promoting effect of GA-017
